In ChEMBL document CHEMBL1649102, “Stereochemical survey of digitoxin monosaccharides: new anticancer analogues with enhanced apoptotic activity and growth inhibitory effect on human non-small cell lung cancer cell” (ACS Med Chem Lett, 2011):

What was measured:
[1] = Growth inhibition of human NCI60 cells; format: functional
How it was run: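 NCI-60 cell lines grown in RPMI 1640 with 5% FBS and 2 mM L-glutamine, plated at 5,000–40,000 cells/well and preincubated 24 h. Time-zero plates were TCA-fixed. Drug was given at five concentrations (10-fold or ½-log dilutions from DMSO stock) for 48 h at 37°C. Cells were TCA-fixed, stained with SRB, and read at 515 nm. GI50 is where [(Ti−Tz)/(C−Tz)]×100 = 50.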

[2] = tested on: NCI-H460; assay: Cytotoxicity against human NCI-H460 cells assessed as cell death at 50 nM after 12 hrs by Hoechst-33342 staining and propidium iodide staining; format: functional, cell-based; conditions: NCI-H460, 12 h
How it was run: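 NCI-H460 cells were seeded at 50,000 cells/well for 12 h, then exposed 12 h in serum-free medium (DMSO <0.1%). Cells were stained with Hoechst 33342 (10 µg/ml) and propidium iodide (20 µg/ml) for 30 min at 37°C. Condensed or fragmented nuclei were scored by fluorescence microscopy, and apoptotic index = apoptotic/total nuclei ×100. Duplicate wells, ≥3 runs (N = 6).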

[3] = tested on: NCI-H460; assay: Growth inhibition of human NCI-H460 cells after 48 hrs by MTT assay; format: functional; conditions: NCI-H460, 48 h
How it was run: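 NCI-H460 cells in RPMI 1640 with 10% FBS were seeded at 10,000 cells/well for 12 h. Drug was diluted 1000× from DMSO into 1% FBS medium (DMSO <0.1%). Time-course runs used 50 nM; dose–response runs used 48 h exposure. Viability was read by MTT (4 h), with formazan dissolved in DMSO for 45 min and read at 562 nm. Triplicate wells, ≥3 runs (N = 9), two-way ANOVA.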

Structure (SMILES)	GI50 [1]	IC50 [2]	GI50 [3]
C[C@H]1O[C@@H](O[C@H]2[C@@H](O)C[C@H](O[C@H]3CC[C@@]4(C)[C@H](CC[C@@H]5[C@@H]4CC[C@]4(C)[C@@H](C6=CC(=O)OC6)CC[C@]54O)C3)O[C@@H]2C)C[C@H](O)[C@@H]1O	50 nM		
C[C@@H]1O[C@@H](O[C@H]2CC[C@@]3(C)[C@H](CC[C@@H]4[C@@H]3CC[C@]3(C)[C@@H](C5=CC(=O)OC5)CC[C@]43O)C2)C=C[C@H]1O	1 nM		
C[C@H]1O[C@H](O[C@H]2CC[C@@]3(C)[C@H](CC[C@@H]4[C@@H]3CC[C@]3(C)[C@@H](C5=CC(=O)OC5)CC[C@]43O)C2)CC[C@@H]1O	113 nM		
C[C@@H]1O[C@H](O[C@H]2CC[C@@]3(C)[C@H](CC[C@@H]4[C@@H]3CC[C@]3(C)[C@@H](C5=CC(=O)OC5)CC[C@]43O)C2)C[C@@H](O)[C@H]1O	> 50 nM		
C[C@H]1O[C@@H](O[C@H]2[C@@H](O)C[C@H](O[C@H]3[C@@H](O)C[C@H](O[C@H]4CC[C@@]5(C)[C@H](CC[C@@H]6[C@@H]5CC[C@]5(C)[C@@H](C7=CC(=O)OC7)CC[C@]65O)C4)O[C@@H]3C)O[C@@H]2C)C[C@H](O)[C@@H]1O [DIGITOXIN]		357 nM	10.7 nM
